Converted amounts (≈) assume the structure as drawn. Where a SMILES comes first, the peptide text is derived from it. [ ]: non-standard residue; d: D form. The star is where a group is joined. dPhe(4-Cl) = N[C@H](Cc1ccc(Cl)cc1)C(=O)O; d2Nal = N[C@H](Cc1ccc2ccccc2c1)C(=O)O; Lys(iPr) = CC(C)NCCCC[C@H](N)C(=O)O; d3Pal = N[C@H](Cc1cccnc1)C(=O)O; Nicotinoyl = O=C(c1cccnc1)*

Four molecules from ChEMBL document CHEMBL1126163, “Decreased histamine release by luteinizing hormone-releasing hormone antagonists obtained upon translocation of the cationic amino acid from position 8 to position 7” (1992) can be followed below.

The species named for assay [1] is Rattus norvegicus. As to the kind of experiment: In vitro histamine release from isolated rat mast cells. The format is functional. The following applies: read-out: ED50 (the source's name). The gist of the method: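 Histamine release from rat mast cells in vitro, run in duplicate with mast cells from three different rats. LHRH and Nal-Arg standards were included with each set of analogues. The read-out was the ED50 in μg/mL, reported as mean ± SEM.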

The species entered for assay [2] is Rattus norvegicus. The assay can be described thus: Compound was evaluated for its ovulating activity in anti-ovulatory assay (AOA) by using 10 rats at the dose of 2 microgram. The format is functional. The gist of the method: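 Standard antiovulatory assay in 4-day cycling female rats, 10 rats per dose group. Each analogue was given at the stated dose in μg per rat, and the read-out was the number of rats ovulating out of 10.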

For `CC(=O)N[C@H](Cc1ccc2ccccc2c1)C(=O)N[C@H](Cc1ccc(Cl)cc1)C(=O)N[C@H](Cc1cccnc1)C(=O)N[C@@H](CO)C(=O)N[C@@H](CCCCNC(=O)c1ccccn1)C(=O)N[C@H](CCCCNC(=O)c1ccccn1)C(=O)N[C@@H](CCCCNC(C)C)C(=O)N[C@@H](CCCCNC(=O)c1cccnc1)C(=O)N1CCC[C@H]1C(=O)N[C@H](C)C(N)=O`, the EC50 in the assay filed under Rattus norvegicus [1] amounted to 70 µg/mL (≈ 40.9 µM). The molecule further returned an AOA in the assay listed under Rattus norvegicus [2] of 8.
Consider `CC(=O)N[C@H](Cc1ccc2ccccc2c1)C(=O)N[C@H](Cc1ccc(Cl)cc1)C(=O)N[C@H](Cc1c[nH]c2ccccc12)C(=O)N[C@@H](CO)C(=O)N[C@@H](Cc1ccc(O)cc1)C(=O)N[C@H](CCCN=C(N)N)C(=O)N[C@@H](CCCN=C(N)N)C(=O)N[C@@H](CC(C)C)C(=O)N1CCC[C@H]1C(=O)N[C@H](C)C(N)=O`, for which the EC50 in the assay filed under Rattus norvegicus [1] was found to be 2.4 µg/mL (≈ 1.63 µM). In addition, the AOA in the assay filed under Rattus norvegicus [2] was determined as 10.
With `CC(=O)N[C@H](Cc1ccc2ccccc2c1)C(=O)N[C@H](Cc1ccc(Cl)cc1)C(=O)N[C@H](Cc1c[nH]c2ccccc12)C(=O)N[C@@H](CO)C(=O)N[C@@H](Cc1ccc(O)cc1)C(=O)N[C@H](CCCN=C(N)N)C(=O)N[C@@H](CC(C)C)C(=O)N[C@@H](CCCN=C(N)N)C(=O)N1CCC[C@H]1C(=O)N[C@H](C)C(N)=O` (Ac-[d2Nal][dPhe(4-Cl)][dW]SY[dR]LRP[dA]-NH2), the EC50 in the assay listed under Rattus norvegicus [1] is 0.1 µg/mL (≈ 0.0681 µM).
For `CC(=O)N[C@H](Cc1ccc2ccccc2c1)C(=O)N[C@H](Cc1ccc(Cl)cc1)C(=O)N[C@H](Cc1cccnc1)C(=O)N[C@@H](CO)C(=O)N[C@@H](CCCCNC(=O)c1cccnc1)C(=O)N[C@H](CCCCNC(=O)c1cccnc1)C(=O)N[C@@H](CC(C)C)C(=O)N[C@@H](CCCCNC(C)C)C(=O)N1CCC[C@H]1C(=O)N[C@H](C)C(N)=O` [Antide] (Ac-[d2Nal][dPhe(4-Cl)][d3Pal]SK(Nicotinoyl)[dK](Nicotinoyl)L[Lys(iPr)]P[dA]-NH2), the EC50 in the assay listed under Rattus norvegicus [1] is > 300 µg/mL.
